From ChEMBL document CHEMBL1138711, “1,2,3,4-Tetrahydroquinoline-containing alphaVbeta3 integrin antagonists with enhanced oral bioavailability” (Bioorg Med Chem Lett, 2004)

Tests used:
[1] = target: Integrin alpha-V/beta-3 (Homo sapiens, UniProt P05106+P06756); test: Inhibitory concentration for human vitronectin binding to immobilized alphaV-beta3 integrin; assay type: protein-complex assay
[2] = target: Integrin alpha-V/beta-5 (Homo sapiens, UniProt P06756+P18084); test: Inhibitory concentration for human vitronectin binding to immobilized alphaV-beta5 integrin; assay type: protein-complex assay
[3] = target: Integrin alpha-IIb/beta-3 (Homo sapiens, UniProt P05106+P08514); test: Inhibitory concentration for biotinylated fibrinogen binding to immobilized alpha IIb beta-3 integrin; assay type: protein-complex assay
[4] = Oral bioavailability in rat; assay type: ADME, organism-based; details: in vivo
In short: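 Rats dosed orally at 10 mg/kg (N = 4) and intravenously at 2 mg/kg (N = 4) unless otherwise noted. The oral vehicle was D5W (5% dextrose) adjusted to pH 2 with 0.1 N HCl. Plasma drug levels were measured by LC/MS, and bioavailability was derived by comparing oral with intravenous exposure.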

[5] = Maximum plasma concentration when administered perorally at 30 mg/kg dose; assay type: ADME, organism-based; parameters: dose 30 mg/kg, route oral; details: rat, po
[6] = Plasma half-life when administered perorally at 30 mg/kg dose; assay type: ADME, organism-based; parameters: dose 30 mg/kg, route oral; details: rat, po
[7] = Maximum plasma concentration when administered perorally at 15 mg/kg dose in rat; assay type: ADME, organism-based; parameters: dose 15 mg/kg, route oral; details: po
[8] = Time to reach maximum plasma concentration when administered perorally at 15 mg/kg dose in rat; assay type: ADME, organism-based; parameters: dose 15 mg/kg, route oral; details: po
[9] = Plasma half-life when administered perorally at 10 mg/kg dose; details: rat, in vivo, po

Chain of Integrin alpha-V/beta-3 (P05106 27-788 limits assumed): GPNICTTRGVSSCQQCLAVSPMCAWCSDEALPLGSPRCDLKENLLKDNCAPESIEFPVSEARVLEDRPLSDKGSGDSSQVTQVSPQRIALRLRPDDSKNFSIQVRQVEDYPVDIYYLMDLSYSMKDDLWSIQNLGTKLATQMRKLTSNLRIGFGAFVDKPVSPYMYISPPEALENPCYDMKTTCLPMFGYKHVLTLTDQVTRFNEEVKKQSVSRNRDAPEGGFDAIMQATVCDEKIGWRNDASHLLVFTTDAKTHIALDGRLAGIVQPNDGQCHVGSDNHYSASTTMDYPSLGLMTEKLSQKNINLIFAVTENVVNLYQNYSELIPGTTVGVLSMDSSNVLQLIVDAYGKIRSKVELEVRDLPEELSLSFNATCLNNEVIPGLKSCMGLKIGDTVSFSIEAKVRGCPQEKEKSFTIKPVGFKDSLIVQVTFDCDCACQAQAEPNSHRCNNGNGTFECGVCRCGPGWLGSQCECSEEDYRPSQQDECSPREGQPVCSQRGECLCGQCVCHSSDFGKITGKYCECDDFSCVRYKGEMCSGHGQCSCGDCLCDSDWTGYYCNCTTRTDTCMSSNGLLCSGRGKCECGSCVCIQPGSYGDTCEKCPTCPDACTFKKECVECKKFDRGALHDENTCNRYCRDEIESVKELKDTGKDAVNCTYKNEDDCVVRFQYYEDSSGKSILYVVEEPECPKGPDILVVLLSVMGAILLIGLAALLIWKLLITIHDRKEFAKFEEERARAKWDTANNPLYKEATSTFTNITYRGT
Chain of Integrin alpha-V/beta-3 (P06756 31-889 limits assumed): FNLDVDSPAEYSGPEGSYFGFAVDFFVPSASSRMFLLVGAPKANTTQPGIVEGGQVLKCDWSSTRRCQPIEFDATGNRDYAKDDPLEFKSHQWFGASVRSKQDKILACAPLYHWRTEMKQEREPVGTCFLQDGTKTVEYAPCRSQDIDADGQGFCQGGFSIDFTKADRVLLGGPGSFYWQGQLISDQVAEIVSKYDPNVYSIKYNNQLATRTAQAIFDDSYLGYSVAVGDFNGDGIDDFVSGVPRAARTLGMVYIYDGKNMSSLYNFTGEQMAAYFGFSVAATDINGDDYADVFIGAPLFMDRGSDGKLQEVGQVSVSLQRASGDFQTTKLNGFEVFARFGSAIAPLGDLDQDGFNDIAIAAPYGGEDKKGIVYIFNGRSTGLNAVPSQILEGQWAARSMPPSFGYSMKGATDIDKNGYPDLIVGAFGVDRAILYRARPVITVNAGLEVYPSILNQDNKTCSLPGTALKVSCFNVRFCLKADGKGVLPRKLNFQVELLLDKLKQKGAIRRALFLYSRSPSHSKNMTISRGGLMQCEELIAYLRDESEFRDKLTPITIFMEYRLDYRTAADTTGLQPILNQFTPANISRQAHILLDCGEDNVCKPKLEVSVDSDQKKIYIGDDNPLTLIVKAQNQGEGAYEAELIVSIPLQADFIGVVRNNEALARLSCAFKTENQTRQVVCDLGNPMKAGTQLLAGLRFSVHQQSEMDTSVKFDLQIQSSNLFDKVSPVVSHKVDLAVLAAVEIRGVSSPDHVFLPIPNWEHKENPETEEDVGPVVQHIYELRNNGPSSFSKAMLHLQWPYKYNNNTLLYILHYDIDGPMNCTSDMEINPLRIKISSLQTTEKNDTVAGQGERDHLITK
Chain of Integrin alpha-V/beta-3 (P06756 891-1048 limits assumed): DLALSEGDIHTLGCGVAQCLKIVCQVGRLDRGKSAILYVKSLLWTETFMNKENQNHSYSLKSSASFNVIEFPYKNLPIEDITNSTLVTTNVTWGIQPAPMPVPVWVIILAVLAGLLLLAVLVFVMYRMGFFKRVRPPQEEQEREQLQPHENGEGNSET
Chain of Integrin alpha-IIb/beta-3 (P05106 27-788 limits assumed): as the sequence (P05106 27-788 limits assumed) above
Chain of Integrin alpha-IIb/beta-3 (P08514 32-887 limits assumed): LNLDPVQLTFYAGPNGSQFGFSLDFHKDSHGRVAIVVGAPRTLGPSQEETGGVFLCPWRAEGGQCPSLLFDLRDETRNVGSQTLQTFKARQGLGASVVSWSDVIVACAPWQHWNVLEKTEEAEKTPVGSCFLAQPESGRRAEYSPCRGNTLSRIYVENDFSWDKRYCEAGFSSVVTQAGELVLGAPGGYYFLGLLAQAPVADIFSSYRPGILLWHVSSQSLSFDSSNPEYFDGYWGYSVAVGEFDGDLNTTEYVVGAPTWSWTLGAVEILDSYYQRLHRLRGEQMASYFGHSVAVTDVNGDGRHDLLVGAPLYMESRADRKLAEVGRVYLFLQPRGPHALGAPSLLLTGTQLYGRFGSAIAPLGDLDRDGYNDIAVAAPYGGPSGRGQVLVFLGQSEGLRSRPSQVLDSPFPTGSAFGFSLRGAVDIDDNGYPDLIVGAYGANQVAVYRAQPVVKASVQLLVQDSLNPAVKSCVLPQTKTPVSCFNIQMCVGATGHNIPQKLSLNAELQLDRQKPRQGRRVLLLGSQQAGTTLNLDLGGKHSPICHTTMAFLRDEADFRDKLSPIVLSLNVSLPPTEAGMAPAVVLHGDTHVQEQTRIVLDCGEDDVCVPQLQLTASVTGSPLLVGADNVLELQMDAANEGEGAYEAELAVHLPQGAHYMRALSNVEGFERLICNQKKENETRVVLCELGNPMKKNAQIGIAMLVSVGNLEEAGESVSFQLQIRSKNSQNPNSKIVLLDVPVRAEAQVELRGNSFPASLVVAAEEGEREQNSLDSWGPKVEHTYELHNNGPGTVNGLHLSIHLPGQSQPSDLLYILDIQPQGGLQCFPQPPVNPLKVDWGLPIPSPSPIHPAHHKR
Chain of Integrin alpha-IIb/beta-3 (P08514 891-1039 limits assumed): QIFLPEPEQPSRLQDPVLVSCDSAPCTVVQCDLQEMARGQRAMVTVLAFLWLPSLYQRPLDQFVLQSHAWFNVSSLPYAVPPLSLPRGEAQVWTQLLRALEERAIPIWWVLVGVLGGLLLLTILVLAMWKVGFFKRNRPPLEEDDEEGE
Chain of Integrin alpha-V/beta-5 (P06756 31-889 limits assumed): as the sequence (P06756 31-889 limits assumed) above
Chain of Integrin alpha-V/beta-5 (P06756 891-1048 limits assumed): as the sequence (P06756 891-1048 limits assumed) above
Chain of Integrin alpha-V/beta-5 (P18084 24-799 limits assumed): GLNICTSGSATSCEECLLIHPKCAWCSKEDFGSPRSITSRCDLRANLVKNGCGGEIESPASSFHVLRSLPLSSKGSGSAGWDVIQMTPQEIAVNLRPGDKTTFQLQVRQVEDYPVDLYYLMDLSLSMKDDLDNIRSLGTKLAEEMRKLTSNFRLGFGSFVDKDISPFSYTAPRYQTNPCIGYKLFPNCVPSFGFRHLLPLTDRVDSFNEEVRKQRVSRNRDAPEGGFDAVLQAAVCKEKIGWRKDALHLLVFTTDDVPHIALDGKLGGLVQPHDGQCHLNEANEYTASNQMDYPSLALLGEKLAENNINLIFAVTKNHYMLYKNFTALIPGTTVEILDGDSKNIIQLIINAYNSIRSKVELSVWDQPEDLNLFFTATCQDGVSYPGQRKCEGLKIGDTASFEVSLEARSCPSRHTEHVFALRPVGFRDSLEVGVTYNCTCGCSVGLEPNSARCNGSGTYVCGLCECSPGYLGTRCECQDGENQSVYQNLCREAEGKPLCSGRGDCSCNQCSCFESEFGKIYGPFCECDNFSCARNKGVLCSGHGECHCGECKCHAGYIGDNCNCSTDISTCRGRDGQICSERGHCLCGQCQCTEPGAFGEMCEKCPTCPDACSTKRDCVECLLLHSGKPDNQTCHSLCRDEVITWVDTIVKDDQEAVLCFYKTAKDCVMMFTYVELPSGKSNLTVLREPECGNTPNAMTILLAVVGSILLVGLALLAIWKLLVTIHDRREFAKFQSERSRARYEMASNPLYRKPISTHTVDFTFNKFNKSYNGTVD

SMILES	IC50 [1]	IC50 [2]	IC50 [3]	bioavailability [4]	Cmax ([5]; plasma)	half-life [6]	F [4]	Cmax [7]	Tmax [8]	Cmax ([5]; in vivo)	T1/2 [9]
O=C(O)C[C@H](NC(=O)C1CCN(C(=O)CCCNC2=NCCN2)CC1)c1cnc2ccccc2c1	3.6 nM	470 nM	170 nM	4%	800 nM	7 h	–	–	–	–	–
O=C(O)C[C@@H](C1CCN(C(=O)CCCc2ccc3c(n2)NCCC3)CC1)C1CNc2ccccc2C1 (mixture of isomers)	3.7 nM	260 nM	15000 nM	–	–	–	100%	–	–	–	–
O=C(O)CC(CC1CCN(C(=O)CCc2ccc3c(n2)NCCC3)CC1)C1CNc2ccccc2C1 (racemic)	–	–	14000 nM	–	–	–	–	21000 nM	2 h	–	–
O=C(O)C[C@@H](C1CCN(C(=O)CCCc2ccc3c(n2)NCCC3)CC1)C1CNc2ccccc2C1 (single isomer, unassigned; isomer b)	70 nM	2500 nM	> 50000 nM	–	–	–	–	–	–	–	–
O=C(O)C[C@@H](C1CCN(C(=O)CCCc2ccc3c(n2)NCCC3)CC1)C1CNc2ccccc2C1 (single isomer, unassigned; isomer d)	5.4 nM	160 nM	17000 nM	–	–	–	52%	–	–	58000 nM	1 h
O=C(O)C[C@@H](CC1CCN(C(=O)CCc2ccc3c(n2)NCCC3)CC1)c1cnc2c(c1)CCCC2 (stereo in doubt; 28)	1.6 nM	11 nM	3000 nM	–	–	–	0%	–	–	–	–
COc1ccc([C@@H](CC(=O)O)CC2CCN(C(=O)CCc3ccc4c(n3)NCCC4)CC2)cn1 (stereo in doubt; 34)	0.7 nM	2.7 nM	6100 nM	–	–	–	8%	–	–	900 nM	–
COc1ccc([C@@H](CC(=O)O)CC2CCN(C(=O)CCc3ccc4c(n3)NCCC4)CC2)cn1 (stereo in doubt; form 1)	0.4 nM	3.1 nM	1800 nM	–	–	2 h	2%	–	–	100 nM	–
O=C(O)C[C@@H](CC1CCN(C(=O)CCc2ccc3c(n2)NCCC3)CC1)c1cnc2c(c1)CCCC2 (stereo in doubt; form 1)	26 nM	1000 nM	> 50000 nM	–	–	–	–	–	–	–	–
COc1ccc([C@@H](CC(=O)O)CC2CCN(C(=O)CCc3ccc4c(n3)NCCC4)CC2)cn1 (stereo in doubt; form 2)	16 nM	98 nM	> 50000 nM	–	–	–	–	–	–	–	–
O=C(O)C[C@@H](CC1CCN(C(=O)CCc2ccc3c(n2)NCCC3)CC1)c1cnc2c(c1)CCCC2 (stereo in doubt; form 4)	52 nM	2200 nM	> 50000 nM	–	–	–	–	–	–	–	–

Other lines, results leading:

IC50 [1]	IC50 [2]	IC50 [3]	bioavailability [4]	Cmax ([5]; plasma)	half-life [6]	F [4]	Cmax [7]	Tmax [8]	Cmax ([5]; in vivo)	T1/2 [9]	SMILES
0.5 nM	36 nM	870 nM	1%	–	–	–	–	–	–	–	O=C(O)C[C@H](c1cnc2ccccc2c1)C1CCN(C(=O)CCCc2ccc3c(n2)NCCC3)CC1
0.8 nM	2.2 nM	1100 nM	4%	500 nM	3 h	–	–	–	–	–	O=C(O)C[C@@H](CC1CCN(C(=O)CCc2ccc3c(n2)NCCC3)CC1)c1cnc2ccccc2c1
2.6 nM	270 nM	2900 nM	–	–	–	–	–	–	–	–	O=C(O)C[C@H](NC(=O)C1CCN(C(=O)CCc2ccc3c(n2)NCCC3)CC1)c1cnc2ccccc2c1
4 nM	2.9 nM	1200 nM	–	–	–	–	–	–	–	–	O=C(O)C[C@@H]1Cc2ccc(OCCCNc3ccccn3)cc2Cc2ccccc21
49 nM	180 nM	> 50000 nM	–	–	–	–	–	–	–	–	CN1CC(C(CC(=O)O)CC2CCN(C(=O)CCc3ccc4c(n3)NCCC4)CC2)Cc2ccccc21 (racemic)
1.6 nM	44 nM	13000 nM	–	–	2 h	46%	–	–	8000 nM	–	O=C(O)C[C@@H](C1CCN(C(=O)CCCc2ccc3c(n2)NCCC3)CC1)C1CNc2ccccc2C1 (stereo in doubt; form 1)
100 nM	1500 nM	> 50000 nM	–	–	–	–	–	–	–	–	O=C(O)C[C@@H](C1CCN(C(=O)CCCc2ccc3c(n2)NCCC3)CC1)C1CNc2ccccc2C1 (stereo in doubt; form 2)
